Only some compounds are listed: those with a hit (about 6.7% of all), similar ones and a draw of the others.
Beta cell apopt: beta cell apoptosis inhibition; INS-1E cytokine-induced death, ATP luminescence, 48 h; percent of positive-control rescue, neutral wells zero; protection from apoptosis, % (no concentration beside the values); 300,000 compounds, 0.8% hits; AID 435005;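 active = Every replicate reaches about 75%, or at least half do and their mean reaches it too, limit read from the data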;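 note: 0% = cytokine-treated negative control wells and 100% = positive control rescue; higher means more ATP so stronger rescue from cytokine killing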
NR3A LBD binder: modulators (binders) of human NR3A ligand-binding domain. NR3A LBD differential scanning fluorimetry, Tm shift; 0% = protein alone, 100% = glycine-bound protein. Tm shift relative to glycine control, % at 25 µM. 340,000 compounds, 2.5% hits. AID 1259313;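 active = melting temperature shift of at least 10% of the positive control shift, at one fixed dose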
T cruzi repl: blocks replication of Trypanosoma cruzi. 300,000 compounds, 1.4% hits. T. cruzi beta-gal in NIH3T3, luminescence, 90 h. inhibition, % (concentration not given with the values);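 active = mean inhibition across valid replicates above about 55%, limit read from the data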;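 note: signal also drops with host cell toxicity which is not excluded here; 0% = plate median of DMSO wells and 100% = zero luminescence signal; higher percent means less beta-gal luminescence so fewer parasites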
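Read-out: Parasite load inhibition, % | Test system: Mouse NIH/3T3 fibroblasts infected with β-gal-expressing T. cruzi Tulahuen C4 | Amount: 5,000 cells/well | Medium: DMEM, 2% fetal bovine serum | Signal: GalScreen β-gal luminescence, detergent lysis, 60 min | Timing: 3 h attach, ≥90 h co-culture | Also added: Tulahuen C4 trypomastigotes, 5000/well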
PREPL inhibitor: human PREPL enzyme inhibition | Q4J6C6 | recombinant PREPL, fluorescence polarization activity-based probe | inhibition, % at 5.96 µM | 320,000 compounds, 0.68% hits; in the data active = inhibition above about 43%;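 note: 0% = enzyme with DMSO and 100% = wells lacking enzyme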
Target sequence (Q4J6C6 whole entry, looked up): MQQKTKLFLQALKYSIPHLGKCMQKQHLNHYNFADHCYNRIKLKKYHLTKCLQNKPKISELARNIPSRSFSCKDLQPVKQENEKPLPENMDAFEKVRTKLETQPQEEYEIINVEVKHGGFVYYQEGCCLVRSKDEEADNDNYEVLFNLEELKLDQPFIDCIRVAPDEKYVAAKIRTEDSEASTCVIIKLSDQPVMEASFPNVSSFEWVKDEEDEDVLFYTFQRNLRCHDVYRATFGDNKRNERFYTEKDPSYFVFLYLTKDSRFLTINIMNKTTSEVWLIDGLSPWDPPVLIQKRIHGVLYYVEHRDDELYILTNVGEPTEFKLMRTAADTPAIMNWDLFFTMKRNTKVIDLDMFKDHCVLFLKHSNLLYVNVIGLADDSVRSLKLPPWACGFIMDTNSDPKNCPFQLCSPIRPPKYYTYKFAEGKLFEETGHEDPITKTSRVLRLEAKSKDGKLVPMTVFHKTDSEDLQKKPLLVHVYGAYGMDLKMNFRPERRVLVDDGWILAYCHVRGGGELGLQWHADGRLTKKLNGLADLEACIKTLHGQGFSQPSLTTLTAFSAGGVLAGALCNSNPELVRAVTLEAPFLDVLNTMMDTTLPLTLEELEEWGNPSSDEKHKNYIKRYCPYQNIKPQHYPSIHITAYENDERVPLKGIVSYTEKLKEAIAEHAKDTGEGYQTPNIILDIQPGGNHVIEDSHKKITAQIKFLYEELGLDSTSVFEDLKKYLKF
CSC inhib: blocks cancer stem cells; cancer stem cell-like cells viability, luminescence; inhibition, % at 7.5 µM; 300,000 compounds, 1.1% hits; AID 2717; in the data active = inhibition above about 75%; tested in HMLE shEcad cells
CHOP inhibitor: inhibitors of CHOP induction in ER stress response; CHO-K1 CHOP-promoter luciferase, tunicamycin-induced, 15-18 h; inhibition, % at 10 µM; 220,000 compounds, 3.8% hits; AID 2732;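 active = compounds that reduced the stress-induced luciferase reporter signal by more than about 70% of percent inhibition, limit read from the data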;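 note: 0% = tunicamycin plus vehicle and 100% = wells without tunicamycin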
CHOP inh conf: confirmation of CHOP induction inhibitors. shares compounds with CHOP inhibitor. 2,100 compounds, 45% hits. inhibition, % at 10 µM. CHO-CHOP promoter luciferase reporter, tunicamycin-induced, luminescence;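 active = mean of three repeat readings of reporter signal inhibition above a set limit, cut at about 70% in these data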;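 note: 0% = tunicamycin plus vehicle and 100% = wells lacking tunicamycin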
* = called active by the depositor; . = not tested or not shown.

SMILES	Beta cell apopt	NR3A LBD binder	T cruzi repl	PREPL inhibitor	CSC inhib	CHOP inhibitor	CHOP inh conf
Cc1ccc(C(=O)Nc2sc3c(c2C(=O)NCc2ccco2)CCCC3)cc1	8	2	-6	21	34	104*	-105
O=C(O)C1C2CCC(O2)C1C(=O)Nc1ccc(F)c(Cl)c1 (centres undefined)	-5	-1	-10	5	-11	.	.
COCCCNC(=O)c1cccn2c(=O)c3cc4ccccc4cc3nc12	21	2	.	19	14	98*	58
COc1ccc(/C=C(/C(=O)c2cccs2)N2C=CC=CC2=C(C#N)C#N)cc1	.	1	3	.	.	105*	109*
CC(C)C(OC(=O)c1nsc(Cl)c1Cl)C(=O)NCC1CCCO1 (centres undefined)	-9	3	-7	-3	.	.	.
O=C(Nc1ccccc1)OCC1COC(c2ccccc2)(c2ccccc2)O1 (centres undefined)	.	-7	.	.	.	.	.
CC(C)c1cc(C(=O)Nc2cc(Cl)ccc2O)no1	-9	-5	-4	1	25	.	.
O=C(NCc1ccccc1Cl)c1ccc(S(=O)(=O)Nc2cccc(C(F)(F)F)c2)cc1	.	25*	-4	-12	38	98*	110*
COc1ccc(NC(=O)CN(C)S(=O)(=O)c2cnc[nH]2)cc1Cl	-5	7	37	9	-6	.	.
COc1ccc(O)c(C(=O)CC(=O)c2ccc(F)cc2)c1	-4	-6	0	-62	19	103*	68
C=CCn1c(SCc2ccc(C#N)cc2)nnc1-c1ccc(C)cc1	9	0	2	16	1	9	.
O=C(c1cc2ccccc2o1)N(Cc1nnc(-c2ccccc2Cl)o1)C1CC1	-2	0	19	-35	-4	.	.
Cc1ccccc1NC(=O)/C=C/c1ccc([N+](=O)[O-])s1	120*	0	-10	16	98*	102*	79*
COc1ccc(-n2c(N)c(-c3nc4ccccc4n3C)sc2=S)cc1	-3	1	19	28	-4	28	.
COc1ccc(S(=O)(=O)N2CCCOC2CNC(=O)C(=O)NCc2ccccn2)cc1 (centres undefined)	-8	1	-6	-4	-5	.	.
Cc1nc(SCC(=O)Nc2ccc(F)cc2)c2oc3ccccc3c2n1	-6	2	0	-7	-19	106*	19
CC(C)CC(NC(=O)c1ccc(Cl)cc1)C(=O)OCC(=O)c1ccc2c(c1)NC(=O)CO2 (centres undefined)	68	5	-10	3	43	107*	74*
Cn1cnnc1SCc1ccc(C(=O)N/N=C(/CCC(=O)O)c2ccc(C(C)(C)C)cc2)cc1	.	-1	.	.	.	.	.
Cc1cccc(N/C(N)=N/c2nc(C)c(Cc3ccccc3)c(=O)[nH]2)c1	32	-2	.	-1	3	101*	13
O=C(NCCC1=CCCCC1)C1CCN(S(=O)(=O)c2ccc(Br)s2)CC1	.	-6	24	7	.	40	.
COc1cc2nc(CSc3nc(-c4ccc(F)cc4)cs3)[nH]c(=O)c2cc1OC	-6	-8	-3	0	-6	105*	51
CCCC(=O)N1N=C(c2ccccc2)CC1c1cn(C)c2ccccc12 (centres undefined)	11	15*	-4	6	4	105*	9
COc1ccc(-c2c(C#N)c(SCC(=O)Nc3ccccc3)nc3c2CCCC3)cc1	1	-1	41	4	.	.	.
Cn1nccc1C(=O)Oc1ccc(/C=N/NC(=O)c2ccccc2O)cc1	4	-23	-18	5	-7	-24	.
COc1ccc(-c2cc(-c3ccco3)[nH]c(=O)c2C#N)cc1OC	0	1	0	2	-1	27	.
SMILES	Beta cell apopt	NR3A LBD binder	T cruzi repl	PREPL inhibitor	CSC inhib	CHOP inhibitor	CHOP inh conf
O=C(Nc1nnc(-c2ccccc2Cl)o1)c1nc2ccccc2s1	-3	-11	-2	0	24	99*	-9
O=C(N/N=C/c1ccc(OCc2ccccc2)cc1)c1ccncc1	1	5	-9	14	6	-30	.
COc1ccc(CNC(=O)CN(Cc2ccc(C)cc2)C(=O)c2csnn2)cc1	-1	-2	-3	16	2	.	.
Cc1ccc(C(=O)N2CCCC(CCC(=O)N3CCN(c4ccccn4)CC3)C2)cc1 (centres undefined)	3	0	20	18	.	.	.
CNC(=O)NC(=O)C(C)OC(=O)c1oc2ccccc2c1CSc1ccc(Cl)cc1 (centres undefined)	-5	-27	15	0	104*	98*	99*
NC(=S)N=Nc1c(O)n(CCCl)c2ccc(Br)cc12	19	-7	25	3	20	-37	.
COc1ccccc1-c1cc(C(F)(F)F)nc(S(=O)(=O)CCCC(=O)NC(C)C)n1	11	2	-42	-3	29	112*	117*
O=C(N=Nc1c(O)n(Cc2ccccc2)c2ccccc12)c1cc2ccccc2cc1O	84*	13*	1	3	48	106*	95*
Cc1ccc(-n2ccc(=O)c(-c3ccnc(SCc4cccc(Cl)c4)n3)n2)cc1	14	-2	27	7	2	98*	54
CCCCC(=O)NC(=S)Nc1ccc(S(=O)(=O)N2CCCC2)cc1	-3	-2	0	1	1	19	.
COC(=O)CCSC(=S)N1CCOCC1	-4	1	-1	-5	-6	9	.
O=C(COC(=O)c1ccc(F)c([N+](=O)[O-])c1)NC(=O)NCc1ccccc1	-8	-3	.	25	35	.	.
CC1=CC(=O)C=C(C)C1=NOS(=O)(=O)c1ccccc1	.	-1	39	.	.	.	74*
Cc1ccc(Cn2c(=O)c3c(nc4n3CCCN4Cc3ccccc3)n(C)c2=O)cc1	5	-23	12	-2	7	105*	-11
Cc1cccc(N/N=C(\C=N\N)C(=O)c2ccc(Br)cc2)c1	0	.	8	6	2	103*	35
COc1ccc2c(c1)c1ccc3c(c1n2C)C(=O)C=CC3=O	.	-5	.	.	.	104*	41
CCCN(CCC)CC(O)Cn1cc(/C=C/C(=O)c2ccccc2)c2ccccc21 (centres undefined)	.	-1	41	.	.	31	.
CCOC(=O)c1sc(NC(=O)Nc2ccc(Cl)cc2)cc1C	89*	27*	65*	22	70	108*	30

Screening data from PubChem BioAssay.
